Experimental data as given in ChEMBL document CHEMBL5046294, “Rational Design, Chemical Syntheses, and Biological Evaluations of Peripherally Selective Mu Opioid Receptor Ligands as Potential Opioid Induced Constipation Treatment” (J Med Chem, 2022).
pEC50, pKi: −log10 of the molar value. Activity calls are given as the source filed them.

Experiments:
[1] = target: Mu-type opioid receptor (Mus musculus) (UniProt P42866); assay: Antagonist activity at mouse mu opioid receptor expressed in CHO cell membrane assessed as reduction in DAMGO-induced […]-GTPgammaS binding by measuring maximal efficacy incubated for 1.5 hrs by liquid scintillation counting method relative to control; format: functional, cell membranes
Outline: (§1)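 [³⁵S]GTPγS binding. Membranes (10 μg protein) from CHO cells expressing MOR, KOR or DOR. Buffer TME (50 mM Tris, 3 mM MgCl₂, 0.2 mM EGTA, pH 7.4) with 100 mM NaCl, 20 μM GDP and 0.1 nM [³⁵S]GTPγS. Test compound at varying concentrations. Incubation 1.5 h at 30 °C. Nonspecific binding with 20 μM unlabeled GTPγS. Reference full agonist at 3 μM: DAMGO (MOR), U50488H (KOR), SNC80 (DOR). Filtration, then scintillation counting. Duplicates, at least three repeats.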

[2] = Selectivity index, ratio of Ki for binding affinity to human delta opioid receptor to Ki for binding affinity to mouse mu opioid receptor
Outline: (§2)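 Competition binding. Membranes (30 μg protein) from CHO cells with mouse MOR or KOR, or human DOR. Incubated with radioligand and varying test concentrations in TME buffer, pH 7.4, 1.5 h at 30 °C. Filtration harvest. Nonspecific binding defined with 5 μM naltrexone (MOR), U50,488 (KOR) or SNC80 (DOR). IC₅₀ by nonlinear regression, converted to Ki by Cheng-Prusoff. Selectivity ratios taken from these Ki values. At least three independent experiments.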

Mus musculus [3] = assay: Antinociceptive activity against Swiss Webster mouse assessed as tail withdrawal latency from warm water by measuring maximum possible effect at 10 mg/kg, sc measured after 20 mins by warm water tail immersion assay; format: functional
Outline: (§3)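 Male Swiss Webster mice, 5–8 weeks, 25–35 g, 6 per group. Tail immersed (distal third) in water at 56 ± 0.1 °C. Mice included only with baseline latency 2–4 s. Compound 10 mg/kg s.c.; in the challenge arm it was given 5 min before morphine 10 mg/kg s.c. Latency read 20 min after injection, 10-s cutoff. %MPE = (test − control)/(10 − control) × 100. Dunnett-corrected one-way ANOVA.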

Mus musculus [4] = assay: Antinociceptive activity against sc dosed Swiss Webster mouse model assessed as effect on morphine induced antinociception by measuring tail withdrawal latency from warm water incubated for 5 mins followed by morphine addition measured after 20 mins by warm water tail immersion assay; format: functional; settings: for Activity: time 25.0 min; outline: as §3
Mu-type opioid receptor [5] = target: T1, Mu-type opioid receptor (Mus musculus, UniProt P42866); assay: Binding affinity to mouse mu opioid receptor expressed in CHO cells in presence of naltrexone incubated for 1.5 hrs by competitive radioligand binding assay; format: cell-based; outline: as §2
Mus musculus [6] = species on record: Mus musculus; assay: Selectivity index, ratio of Ki for binding affinity to mouse kappa opioid receptor to Ki for binding affinity to mouse mu opioid receptor; outline: as §2
[7] = target: T2, Delta-type opioid receptor (Homo sapiens, UniProt P41143); assay: Binding affinity to human delta opioid receptor in presence of SNC80 incubated for 1.5 hrs by competitive radioligand binding assay; outline: as §2
[8] = target: T3, Kappa-type opioid receptor (Mus musculus, UniProt P33534); assay: Binding affinity to mouse kappa opioid receptor expressed in CHO cells in presence of U50488 incubated for 1.5 hrs by competitive radioligand binding assay; format: cell-based; outline: as §2
Mus musculus [9] = assay: Antinociceptive activity against Swiss Webster mouse assessed as tail withdrawal latency from warm water by measuring maximum possible effect at 10 mg/kg, sc incubated for 5 mins followed by morphine addition measured after 20 mins by warm water tail immersion assay; format: functional; settings: time 25 min; outline: as §3
Mu-type opioid receptor [10] = target: T1, Mu-type opioid receptor; assay: Antagonist activity at mouse mu opioid receptor expressed in CHO cell membrane assessed as reduction in DAMGO-induced […]-GTPgammaS binding incubated for 1.5 hrs by liquid scintillation counting method; format: functional, cell membranes
[11] = target: T2, Delta-type opioid receptor; assay: Antagonist activity at human delta opioid receptor expressed in CHO cell membrane assessed as reduction in SNC80-induced […]-GTPgammaS binding by measuring maximal efficacy incubated for 1.5 hrs by liquid scintillation counting method relative to control; format: functional, cell membranes; outline: as §1
Mus musculus [12] = assay: Gastroprokinetic activity in Swiss Webster mouse assessed as stimulation of gastrointestinal motility by measuring time required to defecation of red fecal pellet at 10 mg/kg, sc incubated for 5 mins followed by morphine addition at 10 mg/kg and measured after 20 mins by carmine red dye assay; format: functional; settings: time 25 min
Outline: (§4)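 Male Swiss Webster mice, 5–6 per group, housed singly. Compound or vehicle given s.c. or by oral gavage 5 min before morphine (10 or 5 mg/kg) or vehicle. 20 min after morphine, 0.2 mL of 6% carmine red in 0.5% CMC given orally (time 0). Time to first red pellet recorded, 6-h cutoff. Dunnett-corrected one-way ANOVA.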

[13] = target: T4, Kappa-type opioid receptor (Homo sapiens, UniProt P41145); assay: Antagonist activity at kappa opioid receptor (unknown origin) expressed in CHO cell membrane assessed as reduction in U50,488H -induced […]-GTPgammaS binding by measuring maximal efficacy incubated for 1.5 hrs by liquid scintillation counting method relative to control; format: functional, cell membranes; outline: as §1
[14] = target: T2, Delta-type opioid receptor; assay: Antagonist activity at human delta opioid receptor expressed in CHO cell membrane assessed as reduction in SNC80-induced […]-GTPgammaS binding incubated for 1.5 hrs by liquid scintillation counting method; format: functional, cell membranes
[15] = target: T3, Kappa-type opioid receptor; assay: Antagonist activity at kappa opioid receptor (unknown origin) expressed in CHO cell membrane assessed as reduction in U50,488H-induced […]-GTPgammaS binding incubated for 1.5 hrs by liquid scintillation counting method; format: functional, cell membranes
Mus musculus [16] = assay: Gastroprokinetic activity in Swiss Webster mouse assessed as stimulation of gastrointestinal motility by measuring time required to defecation of red fecal pellet at 10 mg/kg, po incubated for 5 mins followed by morphine addition at 10 mg/kg and measured after 20 mins by carmine red dye assay; format: functional; settings: time 25 min; outline: as §4
[17] = target: T4, Kappa-type opioid receptor; assay: Displacement of [3H]-U69593 from human recombinant kappa opioid receptor by radioligand binding assay
Mus musculus [18] = assay: Gastroprokinetic activity in Swiss Webster mouse assessed as stimulation of gastrointestinal motility by measuring time required to defecation of red fecal pellet at 10 mg/kg, po incubated for 5 mins followed by morphine addition at 5 mg/kg and measured after 20 mins by carmine red dye assay; format: functional; settings: time 25 min; outline: as §4
[19] = target: T4, Kappa-type opioid receptor; assay: Antagonist activity at human recombinant kappa opioid receptor assessed as reduction in U50,488H-induced […]-GTPgammaS binding; format: functional
Mus musculus [20] = assay: Reversal of morphine induced constipation in Swiss Webster mouse at 10 mg/kg, po for 5 mins followed by morphine addition at 5 mg/kg and measured after 20 mins by carmine red dye assay; format: functional; outline: as §4
Mu-type opioid receptor [21] = target: Mu-type opioid receptor (Homo sapiens, UniProt P35372); assay: Antagonist activity at human recombinant mu opioid receptor assessed as reduction in DAMGO-induced […]-GTPgammaS binding; format: functional
Mus musculus [22] = assay: Reversal of morphine induced constipation in Swiss Webster mouse at 10 mg/kg, po for 5 mins followed by morphine addition measured after 20 mins by carmine red dye assay relative to control; format: functional; settings: time 25 min; outline: as §4
Mus musculus [23] = assay: Gastroprokinetic activity in Swiss Webster mouse assessed as stimulation of gastrointestinal motility by measuring time required to defecation of red fecal pellet at 10 mg/kg, sc incubated for 20 mins by carmine red dye assay; format: functional
Outline: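 Male Swiss Webster mice (5–8 weeks, 25–35 g), singly caged, 5–6 per group. Compound or vehicle was given s.c. 5 min before morphine 10 mg/kg (or vehicle). 20 min after morphine, mice received 0.2 mL of 6% carmine red dye in 0.5% carboxymethyl cellulose orally, set as time 0. Latency to the first red fecal pellet was measured, with a 6 h cut-off. One-way ANOVA followed by Dunnett test.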

Mus musculus [24] = assay: Gastroprokinetic activity in Swiss Webster mouse assessed as stimulation of gastrointestinal motility by measuring time required to defecation of red fecal pellet at 10 mg/kg, po incubated for 20 mins by carmine red dye assay; format: functional
Outline: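 Male Swiss Webster mice (5–8 weeks, 25–35 g), singly caged, 5–6 per group. Compound or vehicle was given by oral gavage 5 min before s.c. morphine (10 or 5 mg/kg) or vehicle. Oral vehicle was also given to naïve and morphine groups. 20 min after morphine, mice received 0.2 mL of 6% carmine red in 0.5% CMC p.o. (time 0). Time to the first red pellet was recorded, with a 6 h cut-off. One-way ANOVA with Dunnett test.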

Mus musculus [25] = assay: Gastroprokinetic activity in Swiss Webster mouse assessed as stimulation of gastrointestinal motility by measuring time required to defecation of red fecal pellet at 5 mg/kg, po incubated for 20 mins by carmine red dye assay; format: functional; outline: as §4

O=C(N[C@@H]1CC[C@@]2(O)[C@H]3Cc4ccc(O)c5c4[C@@]2(CCN3CC2CC2)[C@H]1O5)c1ncc[nH]1
Emax [1]: 7.5%
Ratio Ki [2]: 335
Activity (Mus musculus [3]): inactive
Activity (Mus musculus [4]): inactive
pKi (Mu-type opioid receptor [5]): 9.36
Ratio Ki (Mus musculus [6]): 11
pKi [7]: 6.84
pKi [8]: 8.32
MPE (Mus musculus [9]): 32.7%
pEC50 (Mu-type opioid receptor [10]): 8.76

O=C(Cc1cc[nH]n1)N[C@H]1CC[C@@]2(O)[C@H]3Cc4ccc(O)c5c4[C@@]2(CCN3CC2CC2)[C@H]1O5
Emax ([11]; filed as antagonist): 69.3%
Time (Mus musculus [12]): 154 min
Activity (Mus musculus [3]): inactive
Emax ([13]; filed as antagonist): 49.9%
pEC50 [14]: 7.69
Activity (Mus musculus [4]): inactive
pKi (Mu-type opioid receptor [5]): 8.98
pKi [7]: 6.71
pEC50 [15]: 7.00
pKi [8]: 6.81
pEC50 (Mu-type opioid receptor [10]): 8.21
Time (Mus musculus [16]): 57 min

C[N@+]1(CC2CC2)CC[C@]23c4c5ccc(O)c4O[C@H]2C(=O)CC[C@@]3(O)[C@H]1C5 [METHYLNALTREXONE]
pKi [17]: 7.49
Time (Mus musculus [18]): 111 min
pEC50 [19]: < 5.00
Activity (Mus musculus [20]; time 25.0 min): inactive
pEC50 (Mu-type opioid receptor [21]): < 5.00

O=C(N[C@@H]1CC[C@@]2(O)[C@H]3Cc4ccc(O)c5c4[C@@]2(CCN3CC2CC2)[C@H]1O5)c1cnc[nH]1
Emax [11]: 22.1%
Activity (Mus musculus [22]): 38%
Time (Mus musculus [12]): 137 min
Activity (Mus musculus [3]): inactive
Time (Mus musculus [18]): 27 min
Activity (Mus musculus [20]; time 25 min): 75%
Emax [13]: 9.03%
Activity (Mus musculus [4]): inactive
pKi (Mu-type opioid receptor [5]): 9.24
pKi [7]: 6.68
pEC50 [15]: 7.93
pKi [8]: 7.73
pEC50 (Mu-type opioid receptor [10]): 8.94
Time (Mus musculus [16]): 71 min

CN1CC[C@]23c4c5ccc(O)c4O[C@H]2[C@@H](O)C=C[C@H]3[C@H]1C5 [MORPHINE]
Time (Mus musculus [23]): 124 min
Time (Mus musculus [24]): 115 min
Time (Mus musculus [25]): 105 min

O=C(N[C@H]1CC[C@@]2(O)[C@H]3Cc4ccc(O)c5c4[C@@]2(CCN3CC2CC2)[C@H]1O5)c1ncc[nH]1
Emax [1]: 7.85%
Ratio Ki [2]: 152
Activity (Mus musculus [3]): inactive
AD50 (Mus musculus [4]; time 25 min): 5.3 mg/kg
pKi (Mu-type opioid receptor [5]): 9.33
Ratio Ki (Mus musculus [6]): 4
pKi [7]: 7.15
pKi [8]: 8.75
MPE (Mus musculus [9]): 9.2%
pEC50 (Mu-type opioid receptor [10]): 8.70

O=C(N[C@@H]1CC[C@@]2(O)[C@H]3Cc4ccc(O)c5c4[C@@]2(CCN3CC2CC2)[C@H]1O5)c1ccncc1
Time (Mus musculus [18]): 151 min
Activity (Mus musculus [20]; time 25.0 min): inactive
